Key:
Conditions in all cases: route intraperitoneal
L1210 [1] = assay: Compound tested for activity against mouse leukemia L1210 tumor (Intraperitoneally implanted) after single ip injection on day 1 at optimal dose of 100 mg/kg (Dose range 256-16); assay type: functional
Summary of the method: (§1)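 L1210 leukaemia implanted intraperitoneally in mice. Compound given over a dose range (mg/kg); optimum dose selected. Survivors for toxicity recorded day 5 post-injection. Measures: T – C body weight difference (g), % T/C, and cures, defined as 30-day survivors.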

L1210 [2] = assay: Effect of compound on mouse leukemia L1210 tumor (Intraperitoneally implanted) after single dose injected intraperitoneally on day 1 recorded as animal weight difference of the treated and the control (T-C) at OD of 100 mg/kg; assay type: functional; summary of the method: as §1
L1210 [3] = assay: The effect of compound on mouse leukemia L1210 tumor (Intraperitoneally implanted)after single dose injected intraperitoneally on day 1 […] at OD of 100 mg/kg; assay type: functional
L1210 [4] = assay: Compound tested for toxicity against mouse leukemia L1210 tumor (Intraperitoneally implanted) after single ip injection on day 1 at optimal dose (OD) of 100 mg/kg on the 5th day after the injection of the compound; (6/6); assay type: functional
L1210 [5] = assay: Compound tested for activity against mouse leukemia L1210 tumor (Intraperitoneally implanted) after single ip injection on day 1 at optimal dose of 100 mg/kg (Dose range 400-12.5); assay type: functional; summary of the method: as §1
L1210 [6] = assay: Compound tested for toxicity against mouse leukemia L1210 tumor (Intraperitoneally implanted) after single ip injection on day 1 at optimal dose (OD) of 12.5 mg/kg on the 5th day after the injection of the compound; (5/5)

Compound	Optimal dose (L1210 [1]) [mg/kg]	T-C (L1210 [2]) [g]	T/C (L1210 [3]) [%]	Survival (L1210 [4])	Optimal dose (L1210 [5]) [mg/kg]	Survival (L1210 [6])
CCN1CCCC(NC(=O)N(CCCl)N=O)C1.O=C(O)/C=C\C(=O)O (configuration not stated)	128	-5.9	235	6		
O=C(O)/C=C\C(=O)O.O=NN(CCCl)C(=O)Nc1cccnc1		-7	126		12.5	5
CCCCN1CCC(NC(=O)N(CCCl)N=O)CC1.O=C(O)/C=C\C(=O)O	64	-3.9	197	6		

Reference: ChEMBL document CHEMBL1121486, “Synthesis of nitrosourea derivatives of pyridine and piperidine as potential anticancer agents” (1980)
